# Measured values gathered from unrelated publications.
# Protocols differ between the studies behind these lines.
# Target: NUAK family SNF1-like kinase 2 (NUAK2, Homo sapiens, UniProt Q9H093)
# Residues used in one study (Q9H093 1-628): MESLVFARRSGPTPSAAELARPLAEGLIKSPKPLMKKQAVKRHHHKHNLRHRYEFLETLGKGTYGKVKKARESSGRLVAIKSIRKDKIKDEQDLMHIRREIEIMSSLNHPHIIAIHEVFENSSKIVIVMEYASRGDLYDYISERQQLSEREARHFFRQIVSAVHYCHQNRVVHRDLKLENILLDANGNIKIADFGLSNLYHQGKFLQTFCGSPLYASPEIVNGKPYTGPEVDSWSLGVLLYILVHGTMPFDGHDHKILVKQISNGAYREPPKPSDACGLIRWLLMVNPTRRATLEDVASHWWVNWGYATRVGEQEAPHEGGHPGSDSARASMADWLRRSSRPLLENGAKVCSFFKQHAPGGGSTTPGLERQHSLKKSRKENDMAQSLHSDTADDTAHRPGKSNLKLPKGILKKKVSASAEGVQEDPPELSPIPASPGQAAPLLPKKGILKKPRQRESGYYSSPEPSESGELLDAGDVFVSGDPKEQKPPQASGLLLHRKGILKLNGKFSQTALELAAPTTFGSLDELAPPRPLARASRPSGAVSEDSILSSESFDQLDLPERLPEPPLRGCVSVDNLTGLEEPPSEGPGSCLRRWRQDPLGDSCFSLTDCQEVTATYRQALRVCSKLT
SMILES,assay,conditions,remaining binding
Cc1cnc(Nc2ccc(C(=O)N3CCC(N4CCCC4)CC3)cc2)nc1-c1cc2ccccc2s1,"binding, competition with immobilised ligand",1 µM,1%
CNC(=O)[C@@H]1CC[C@@H](n2c(-c3ccc4cnccc4c3)nc3ccc(C(=O)NCc4cccc(C(N)=O)c4)cc32)C1,"binding, competition with immobilised ligand",1 µM,100%
C[C@H]1CCN(c2nccc(-c3cnn4ncccc34)n2)C1,binding,1 µM,79%
CO[C@@H](C)c1c(Nc2ccc([C@@H](N(C)C(=O)C3CCS(=O)(=O)CC3)C(F)(F)F)cc2)cnc2cc(Cl)nn12,"cell-free assay, competition with immobilised ligand",1 µM,100%
O=C(NCCCN1CCOCC1)c1ccc(Nc2ncc(Cl)c(-c3ccc(Cl)s3)n2)cc1,"binding, competition with immobilised ligand",1 µM,0.85%
CCCCN(CCCC)C(=O)CN1C[C@@H](c2cc(OC)c3c(c2)OCO3)[C@H](C(=O)O)[C@H]1CC(C)(C)CCC,"cell-free assay, competition with immobilised ligand",1 µM,100%
O=C(c1ccc(Nc2ncc(Cl)c(-c3cc4ccccc4s3)n2)cc1)N1CCC(N2CCCC2)CC1,"binding, competition with immobilised ligand",1 µM,0.8%
CN(C)c1ncc(F)c(-c2cnn3ncccc23)n1,binding,1 µM,80%
O=C(N1CCS(=O)(=O)CC1)N1C[C@H](c2ccc(OC(F)(F)F)cc2)C[C@H](c2nc(C3CC3)no2)C1,"cell-free assay, competition with immobilised ligand",1 µM,100%
N#Cc1ccccc1CSc1nnc2c(n1)[nH]c1ccccc12,"binding, competition with immobilised ligand",10 µM,93%
C[C@H](NC(=O)c1cnc2n1[C@](C)(Cc1ccc(C#N)cc1)C(=O)N2c1cc(Cl)c(F)c(Cl)c1)C(=O)NC1(c2ccccn2)CC1,"cell-free assay, competition with immobilised ligand",1 µM,100%
CN(C)c1nccc(-c2cnn3ncccc23)n1,binding,1 µM,100%
COc1cnc(Nc2cccc(S(N)(=O)=O)c2)nc1N1CCN(c2ccccc2)C(=O)C1,"binding, competition with immobilised ligand",1 µM,54%
CNCc1ccccc1-c1csc([C@H](C)Nc2nc(C)nc3cc(OC)c(OC)cc23)c1,"cell-free assay, competition with immobilised ligand",1 µM,100%
O=C(Nc1c[nH]nc1C(=O)NC1CCNCC1)c1cc(F)cc(F)c1,"binding, competition with immobilised ligand",1 µM,100%
c1cnn2ncc(-c3ccnc(N4CCC45COC5)n3)c2c1,binding,1 µM,64%
Nc1ncc2c(n1)-c1c([nH]c3ccc(C#CC4CC4)cc13)CCCC2,"binding, competition with immobilised ligand",1 µM,92%
Nc1c(C(=O)NCc2ccc(C(=O)NCCCC3CCCCC3)cc2)cnn1-c1ccccc1,"cell-free assay, competition with immobilised ligand",0.1 µM,100%
C[C@@H]1CN(c2ccc3ncc(-c4ccc5[nH]nc(C6CC6)c5c4)n3n2)C[C@H](C)O1,"binding, competition with immobilised ligand",0.5 µM,58%
COc1ncc2cc3ccccc3nc2c1C#N,"cell-free assay, competition with immobilised ligand",5 µM,100%
Cc1c(NC(=O)c2cc(C(N)=O)nc3cc(F)ccc23)c(C(F)(F)F)nn1Cc1ccc(C#N)cc1,"cell-free assay, competition with immobilised ligand",1 µM,83%
N[C@@H]1CCN(c2nccc(-c3cnn4ncccc34)n2)C1,binding,1 µM,100%
